One block for each compound: values may come before it. Active and inactive are the calls of the source. The rule behind the calls is not given here.
How the values were obtained:
Mus musculus [1] = assay: Antipsychotic activity in CD1 mouse assessed as increase in brain cGMP levels at 32 mg/kg, sc measured after 15 mins post dosing relative to control; type: functional; details: route subcutaneous
[2] = Intrinsic clearance in human liver microsomes; type: ADME, Microsome
Mus musculus [3] = assay: Antipsychotic activity in CD1 mouse assessed as increase in brain cGMP levels at 32 mg/kg, sc measured after 30 mins post dosing relative to control; type: functional; details: route subcutaneous
human MDR [4] = assay: Apparent permeability across apical to basolateral side in dog MDCK cells expressing human MDR; type: ADME, cell-based, Canis lupus familiaris; details: MDCK-MDR1
[5] = target: T1, cAMP and cAMP-inhibited cGMP 3',5'-cyclic phosphodiesterase 10A (Rattus norvegicus, UniProt Q9QYJ6); assay: Inhibition of recombinant rat PDE10A expressed in Sf9 cells using [3H]cAMP after 30 mins by scintillation proximity assay
T1 sequence (Q9QYJ6 whole entry): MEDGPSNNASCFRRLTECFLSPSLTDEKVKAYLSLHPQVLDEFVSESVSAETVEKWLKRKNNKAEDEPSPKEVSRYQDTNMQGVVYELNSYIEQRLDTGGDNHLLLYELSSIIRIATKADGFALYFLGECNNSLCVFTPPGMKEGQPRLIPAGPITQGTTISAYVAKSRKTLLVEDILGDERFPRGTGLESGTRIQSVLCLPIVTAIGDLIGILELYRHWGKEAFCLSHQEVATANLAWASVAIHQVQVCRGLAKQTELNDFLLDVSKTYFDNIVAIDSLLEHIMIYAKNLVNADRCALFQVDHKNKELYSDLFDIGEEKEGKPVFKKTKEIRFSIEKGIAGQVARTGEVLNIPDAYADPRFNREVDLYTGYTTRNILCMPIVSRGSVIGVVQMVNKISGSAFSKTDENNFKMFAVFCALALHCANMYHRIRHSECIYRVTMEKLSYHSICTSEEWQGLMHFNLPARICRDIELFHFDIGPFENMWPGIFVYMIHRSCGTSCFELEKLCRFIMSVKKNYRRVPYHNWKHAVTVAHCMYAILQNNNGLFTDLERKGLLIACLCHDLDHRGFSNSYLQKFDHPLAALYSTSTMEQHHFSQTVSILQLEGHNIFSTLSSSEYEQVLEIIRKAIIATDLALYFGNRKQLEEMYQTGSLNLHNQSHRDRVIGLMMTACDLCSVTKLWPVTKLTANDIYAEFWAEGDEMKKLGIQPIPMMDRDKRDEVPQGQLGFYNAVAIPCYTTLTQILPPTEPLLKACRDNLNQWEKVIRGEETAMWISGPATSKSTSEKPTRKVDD
How it was run: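 Full-length rat PDE10A clone expressed in Sf9 cells; enzyme extracted in Tris/benzamidine/EDTA/sucrose/PMSF lysis buffer, pH 7.5. 30 min at room temperature, stopped with SPA beads, counted after 10–12 h.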

[6] = target: T2, cGMP-inhibited 3',5'-cyclic phosphodiesterase 3A (Homo sapiens, UniProt Q14432); assay: Inhibition of PDE3A at 1 uM
Mus musculus [7] = assay: Antipsychotic activity in CD1 mouse assessed as increase in striatal cGMP levels at 5.6 mg/kg, sc measured after 60 mins; type: functional, organism-based; design: dose 5.6 mg/kg
[8] = Intrinsic clearance in rat liver microsomes; type: ADME, Microsome
[9] = Selectivity ratio of IC50 for PDE3A to IC50 for rat PDE10A
Mus musculus [10] = assay: Antipsychotic activity in CD1 mouse assessed as increase in brain cGMP levels at 32 mg/kg, sc measured after 60 mins post dosing relative to control; type: functional; details: route subcutaneous
Mus musculus [11] = assay: Antipsychotic activity in CD1 mouse assessed as increase in brain cGMP levels at 5.6 mg/kg, sc measured after 60 mins post dosing relative to control; type: functional; details: route subcutaneous
Mus musculus [12] = assay: Antipsychotic activity in sc dosed PDE10A-knock out DBA1LAC/J mouse assessed as inhibition of conditioned avoidance response administered 30 mins prior testing; type: functional
Mus musculus [13] = assay: Antipsychotic activity in sc dosed PDE10A-positive DBA1LAC/J mouse assessed as inhibition of conditioned avoidance response administered 30 mins prior testing; type: functional
human MDR [14] = assay: Efflux ratio of permeability from basolateral to apical side over apical to basolateral side in dog MDCK cells expressing human MDR; type: ADME, cell-based, Canis lupus familiaris; details: MDCK-MDR1
[15] = target: T2, cGMP-inhibited 3',5'-cyclic phosphodiesterase 3A; assay: Inhibition of PDE3A
[16] = Selectivity ratio IC50 for PDE2A to IC50 for rat PDE10A
[17] = Selectivity ratio IC50 for PDE11A to IC50 for rat PDE10A
[18] = Selectivity ratio IC50 for PDE1A to IC50 for rat PDE10A
[19] = Selectivity ratio IC50 for PDE9A to IC50 for rat PDE10A
[20] = Selectivity ratio IC50 for PDE7A to IC50 for rat PDE10A
[21] = Selectivity ratio IC50 for PDE8A to IC50 for rat PDE10A
[22] = Selectivity ratio IC50 for PDE4D to IC50 for rat PDE10A
[23] = Selectivity ratio IC50 for PDE5A to IC50 for rat PDE10A
[24] = Selectivity ratio IC50 for PDE6A to IC50 for rat PDE10A

T2 sequence (Q14432 whole entry): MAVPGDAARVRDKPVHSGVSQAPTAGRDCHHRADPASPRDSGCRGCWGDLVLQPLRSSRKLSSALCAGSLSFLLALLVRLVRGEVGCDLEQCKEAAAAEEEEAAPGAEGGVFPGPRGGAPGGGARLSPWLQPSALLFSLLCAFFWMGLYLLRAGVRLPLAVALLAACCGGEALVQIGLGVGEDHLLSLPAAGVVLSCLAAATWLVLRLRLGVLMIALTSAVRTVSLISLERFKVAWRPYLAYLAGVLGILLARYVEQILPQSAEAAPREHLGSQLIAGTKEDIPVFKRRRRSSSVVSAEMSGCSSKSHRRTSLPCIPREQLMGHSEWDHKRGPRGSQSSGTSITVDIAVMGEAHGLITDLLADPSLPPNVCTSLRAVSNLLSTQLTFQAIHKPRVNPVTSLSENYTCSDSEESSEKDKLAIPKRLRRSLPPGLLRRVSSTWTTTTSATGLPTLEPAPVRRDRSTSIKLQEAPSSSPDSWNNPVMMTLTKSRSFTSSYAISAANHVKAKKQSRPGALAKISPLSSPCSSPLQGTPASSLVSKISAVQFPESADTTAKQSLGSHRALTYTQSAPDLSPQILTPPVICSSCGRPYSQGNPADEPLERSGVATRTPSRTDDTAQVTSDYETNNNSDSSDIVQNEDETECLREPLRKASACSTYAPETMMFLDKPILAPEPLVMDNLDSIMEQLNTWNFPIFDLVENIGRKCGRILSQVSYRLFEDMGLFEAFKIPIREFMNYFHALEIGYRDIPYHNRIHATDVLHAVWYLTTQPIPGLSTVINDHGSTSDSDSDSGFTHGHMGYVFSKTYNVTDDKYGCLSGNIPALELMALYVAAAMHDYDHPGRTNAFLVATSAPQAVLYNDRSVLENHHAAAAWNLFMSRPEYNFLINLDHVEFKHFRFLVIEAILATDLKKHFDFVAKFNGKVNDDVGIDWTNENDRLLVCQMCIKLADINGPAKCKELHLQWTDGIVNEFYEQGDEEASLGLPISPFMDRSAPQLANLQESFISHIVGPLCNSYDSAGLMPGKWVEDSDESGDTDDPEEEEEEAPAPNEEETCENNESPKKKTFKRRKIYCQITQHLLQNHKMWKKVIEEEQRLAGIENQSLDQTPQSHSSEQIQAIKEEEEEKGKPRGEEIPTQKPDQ

Compound: COc1cc2ncnc(N3CCCC(c4ccccc4)C3)c2cc1OCCc1cccnc1 (stereo not drawn)
- IC50 [5]: 2340 nM

Compound: COc1cc2cncnc2cc1OCCc1ccc2ccccc2n1
- inhibition [6]: 51%
- Activity (Mus musculus [7]): inactive
- CLint scaled [2]: < 7 mL/min/kg
- Papp A→B (human MDR [4]): 3 ×10⁻⁶ cm/s
- CLint scaled [8]: 183 mL/min/kg

Compound: COc1cc2ncnc(N3CCCC(c4ccccc4)C3)c2cc1OCCc1ccncc1 (stereo not drawn)
- IC50 [5]: > 3200 nM

Compound: COc1cc2ncnc(N3CCCC(c4ccccc4)C3)c2cc1OCCc1ccccn1 (racemic)
- Ratio IC50 [9]: > 5

Compound: COc1cc2ncnc(N3CCCC(c4ccccc4)C3)c2cc1OCc1ccncc1 (stereo not drawn)
- IC50 [5]: > 3200 nM

Compound: COc1cc2ncnc(N3CCCC(c4ccccc4)C3)c2cc1OC (stereo not drawn) [listing 1 of 2 here]
- efflux ratio (human MDR [14]): 0.7
- IC50 [15]: 8.5 nM
- CLint scaled [2]: 13 mL/min/kg

Compound: COc1cc2ncnc(N3CCCC(c4ccccc4)C3)c2cc1OCc1ccccn1 (stereo not drawn)
- IC50 [5]: > 3200 nM

Compound: COc1cc2ncnc(N3CCCC(c4ccccc4)C3)c2cc1OCc1ccc2ccccc2n1 (stereo not drawn)
- IC50 [5]: > 3200 nM

Compound: COc1cc2ncnc(N3CCCC(c4ccccc4)C3)c2cc1OCc1cccnc1 (stereo not drawn)
- IC50 [5]: > 3200 nM

Compound: COc1cc2ncnc(N3CCCC(c4ccccc4)C3)c2cc1OC (stereo not drawn) [listing 2 of 2 here]
- Ratio IC50 [9]: < 0.1

Compound: COc1cc2ncnc(N3CCCC(c4ccccc4)C3)c2cc1OCCc1ccccn1 (stereo not drawn)
- inhibition [6]: 32%

Compound: COc1cc2ncnc(N3CCCC(c4ccccc4)C3)c2cc1OCCc1ccc2ccccc2n1 (stereo not drawn)
- Ratio IC50 [16]: > 100
- Ratio IC50 [17]: > 100
- Ratio IC50 [18]: > 100
- Ratio IC50 [9]: > 100
- efflux ratio (human MDR [14]): > 10
- Ratio IC50 [19]: > 100
- Ratio IC50 [20]: > 100
- Ratio IC50 [21]: > 100
- Ratio IC50 [22]: > 100
- Ratio IC50 [23]: > 100
- CLint scaled [2]: > 19 mL/min/kg
- Ratio IC50 [24]: > 100

Further lines, with some results ahead:

- CLint scaled [2]: 93 mL/min/kg
- Papp A→B (human MDR [4]): 18 ×10⁻⁶ cm/s
- IC50 [5]: 12 nM
Compound: COc1cc2ncn(C)c(=O)c2cc1OCCc1ccc2ccccc2n1
- Activity (Mus musculus [1]): 129%
- Activity (Mus musculus [3]): 79%

- CLint scaled [2]: 178 mL/min/kg
- Papp A→B (human MDR [4]): 19 ×10⁻⁶ cm/s
- IC50 [5]: 14 nM
Compound: COc1cc2ncnc(N(C)C)c2cc1OCCc1ccc2ccccc2n1
- Activity (Mus musculus [10]): 268%
- Activity (Mus musculus [11]): 34%

- inhibition [6]: 11%
- IC50 [5]: 10 nM
Compound: COc1cc2ncnc(N3CCCC(c4ccccc4)C3)c2cc1OCCCc1nc2ccccc2n1C (stereo not drawn)

- CLint scaled [2]: < 8 mL/min/kg
- Papp A→B (human MDR [4]): 0.4 ×10⁻⁶ cm/s
- IC50 [5]: 5 nM
Compound: COc1cc2ncnc(-c3cccnc3)c2cc1OCCc1ccc2ccccc2n1
- ED50 (Mus musculus [12]): > 5.8 mg/kg
- ED50 (Mus musculus [13]): 3.18 mg/kg
- Activity (Mus musculus [11]): 79%

- IC50 [5]: 809 nM
Compound: c1ccc2nc(CCOc3ccc4ccncc4c3)ccc2c1

- IC50 [5]: 146 nM
Compound: COc1cc2ncnc(N3CCCC(c4ccccc4)C3)c2cc1OC (racemic)

- Ratio IC50 [9]: < 0.1
- IC50 [15]: 98 nM
- IC50 [5]: 1040 nM
Compound: CCCOc1cc2c(N3CCCC(c4ccccc4)C3)ncnc2cc1OC (stereo not drawn)

- IC50 [5]: 1660 nM
Compound: COc1cc2ncnc(N3CCCC(c4ccccc4)C3)c2cc1OCCc1ccccc1 (stereo not drawn)
